Calls of active or inactive are those of the source. The calls are words filed in the database; no cut-off is given here.
How the values were obtained:
Mus musculus = assay: Vascular disrupting activity in human PC3 cells xenografted SCID mouse assessed as decrease of blood flow in tumor at 350 mg/kg, ip after 80 mins by bioluminescence imaging analysis; format: functional, organism-based; design: dose 350 mg/kg; settings: PC-3
Tubulin (Homo sapiens) [1] = biological target: T1, Tubulin (Homo sapiens) (UniProt P68371+Q9H4B7+P0DPH7+P68366+Q13509+Q71U36+P04350+Q3ZCM7+P07437+P68363+Q9BQE3+Q6PEY2+Q13885+Q9BVA1+Q9BUF5); assay: Displacement of [3H]colchicine from tubulin (unknown origin) at 5 uM; format: protein-complex assay
How it was run: (§1)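 Colchicine binding assay with 1 μM tubulin and 5.0 μM [3H]colchicine. Inhibitor tested at 50, 5 and/or 1 μM.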

[2] = Inhibition of bovine brain tubulin polymerization after 20 mins; design: species or system Bos taurus
How it was run: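 Purified bovine brain tubulin, 10 μM (1.0 mg/mL), preincubated with a concentration series in glutamate buffer at 30 °C, then cooled to 0 °C. GTP added, then warmed to 30 °C to start assembly. Turbidity read at 350 nm, with disassembly checked by cooling.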

SK-OV-3 = assay: Cytotoxicity against human SKOV3 cells by SRB assay; format: functional
How it was run: (§2)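 Cell lines obtained from ATCC and kept in recommended media containing gentamicin and amphotericin B. Growth inhibition was measured by the NCI standard sulforhodamine B assay. GI50 is the drug concentration calculated to halve net protein increase relative to untreated cells. Values are averages of at least three separate experiments, each run in triplicate.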

DU-145 = assay: Cytotoxicity against human DU145 cells by SRB assay; format: functional; how it was run: as §2
NCI-H460 = assay: Cytotoxicity against human NCI-H460 cells by SRB assay; format: functional; how it was run: as §2
Tubulin (Homo sapiens) [3] = biological target: T1, Tubulin (Homo sapiens); assay: Displacement of [3H]colchicine from tubulin (unknown origin) at 50 uM; format: protein-complex assay; how it was run: as §1

SMILES: COc1ccc2c(C(=O)c3cc(OC)c(OC)c(OC)c3)c(-c3ccc(OC)c(OP(=O)(O)O)c3)[nH]c2c1
- Activity (Mus musculus): Active
- inhibition (Tubulin (Homo sapiens) [1]): 26%
- IC50 [2]: 4.2 µM
- GI50 (SK-OV-3): 22.3 nM
- GI50 (DU-145): 29.7 nM
- GI50 (NCI-H460): 31.1 nM

SMILES: COc1ccc(/C=C\c2cc(OC)c(OC)c(OC)c2)cc1O [COMBRETASTATIN A4]
- GI50 (SK-OV-3): 0.42 nM
- GI50 (DU-145): 0.54 nM
- GI50 (NCI-H460): 2.8 nM

SMILES: COc1ccc2c(C(=O)c3cc(OC)c(OC)c(OC)c3)c(-c3ccc(OC)c(O)c3)n(C)c2c1
- inhibition (Tubulin (Homo sapiens) [3]): 34%
- IC50 [2]: > 20 µM
- GI50 (SK-OV-3): 2050 nM
- GI50 (DU-145): 2680 nM
- GI50 (NCI-H460): 4140 nM

SMILES: COc1ccc2c(C(=O)c3cc(OC)c(OC)c(OC)c3)c(-c3ccc(OC)c(OP(=O)(O)O)c3)n(C)c2c1
- inhibition (Tubulin (Homo sapiens) [3]): 29%
- IC50 [2]: > 20 µM
- GI50 (SK-OV-3): 8640 nM
- GI50 (DU-145): 4670 nM
- GI50 (NCI-H460): 3560 nM

SMILES: COc1ccc(/C=C\c2cc(OC)c(OC)c(OC)c2)cc1OP(=O)(O)O [FOSBRETABULIN DISODIUM]
- GI50 (DU-145): 16 nM
- GI50 (NCI-H460): 66 nM
